Measured values as given in ChEMBL document CHEMBL5120974, “Antitubercular Activity of Novel 2-(Quinoline-4-yloxy)acetamides with Improved Drug-Like Properties” (ACS Med Chem Lett, 2022).
≈ marks a conversion by molar mass, not a printed value.

Assays:
Assay type in all cases: functional
[1] = tested on: Mycobacterium tuberculosis; experiment: Antitubercular activity against Multidrug-resistant Mycobacterium tuberculosis clinical isolate PT2 assessed as bacterial growth inhibition incubated for 7 days by resazurin dye based assay; conditions: PT2, 168 h, time 7 day
[2] = tested on: Mycobacterium tuberculosis; experiment: Antitubercular activity against Multidrug-resistant Mycobacterium tuberculosis clinical isolate PT12 assessed as bacterial growth inhibition incubated for 7 days by resazurin dye based assay; conditions: PT12, 168 h, time 7 day
[3] = tested on: Mycobacterium tuberculosis; experiment: Antitubercular activity against Multidrug-resistant Mycobacterium tuberculosis clinical isolate PT20 assessed as bacterial growth inhibition incubated for 7 days by resazurin dye based assay; conditions: PT20, 168 h, time 7 day
[4] = tested on: Mycobacterium tuberculosis; experiment: Antitubercular activity against Multidrug-resistant Mycobacterium tuberculosis qcrB-T313A mutant assessed as bacterial growth inhibition incubated for 7 days by resazurin dye based assay; conditions: time 7 day
Summary of the method: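 MIC measured against a spontaneous mutant selected for resistance to 2-(quinolin-4-yloxy)acetamides, with a fully sequenced genome and a single qcrB change (ACC to GCC at nucleotide 937, T313A substitution).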

Row | SMILES | MIC [1] [µM] | MIC [2] [µM] | MIC [3] [µM] | MIC [4] [µM]
1 | CCc1cc(OCC(=O)Nc2ccc(N3CCCCC3)cc2)c2cc(OC)ccc2n1 | < 0.04 | 0.19 (≈ 0.0797 µg/mL) | < 0.04 | >23.8
2 | COc1ccc2nc(C)cc(OCC(=O)Nc3ccc(N4CCCCC4)cc3)c2c1 | < 0.04 | 0.19 (≈ 0.077 µg/mL) | < 0.04 | >24.7
3 | NNC(=O)c1ccncc1 [ISONIAZID] | – | 146 (≈ 20 µg/mL) | – | 2.3 (≈ 0.315 µg/mL)
4 | CO[C@H]1/C=C/O[C@@]2(C)Oc3c(C)c(O)c4c(O)c(c(/C=N/N5CCN(C)CC5)c(O)c4c3C2=O)NC(=O)/C(C)=C\C=C\[C@H](C)[C@H](O)[C@@H](C)[C@@H](O)[C@@H](C)[C@H](OC(C)=O)[C@@H]1C [RIFAMPIN] | > 48.6 | > 48.6 | > 48.6 | –
